Laboratory results: ChEMBL document CHEMBL4118224, “Design and Synthesis of a Novel Series of Orally Bioavailable, CNS-Penetrant, Isoform Selective Phosphoinositide 3-Kinase γ (PI3Kγ) Inhibitors with Potential for the Treatment of Multiple Sclerosis (MS)” (J Med Chem, 2018)
Active and inactive are the calls of the source. The rule behind the calls is not given here.

Experiments:
[1] = target: T1, Phosphatidylinositol 4,5-bisphosphate 3-kinase catalytic subunit gamma isoform (Homo sapiens, UniProt P48736); assay: Inhibition of PI3Kgamma (unknown origin) using PIP2 as substrate after 15 mins in presence of [33P-ATP] by liquid scintillation counting method
[2] = species on record: Homo sapiens; assay: Selectivity ratio of Ki for PI3Kbeta (unknown origin) to Ki for PI3Kgamma (unknown origin)
[3] = species on record: Homo sapiens; assay: Selectivity ratio of Ki for PI3Kalpha (unknown origin) to Ki for PI3Kgamma (unknown origin)
[4] = species on record: Homo sapiens; assay: Selectivity ratio of Ki for PI3Kdelta (unknown origin) to Ki for PI3Kgamma (unknown origin)
[5] = target: T1, Phosphatidylinositol 4,5-bisphosphate 3-kinase catalytic subunit gamma isoform; assay: Inhibition of PI3Kgamma in human THP1 cells assessed as inhibition of MCP1-induced Akt phosphorylation at […] residue preincubated for 1 hr followed by MCP1 stimulation for 3 mins by FACS analysis; type: cell-based
Summary of the method: (§1)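 Akt phosphorylation was induced by MCP-1 in THP-1 cells or in splenocytes.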

[6] = Half life in iv dosed rat; type: ADME, organism-based; details: in vivo
[7] = Clearance in iv dosed rat; type: ADME, organism-based; details: in vivo
Summary of the method: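 Rat, dog and monkey PK after dosing; clearance in mL/min/Kg.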

[8] = Intrinsic clearance in rat hepatocytes assessed per million cells; type: ADME, cell-based, Hepatocyte; details: read-out: CLH
Summary of the method: (§2)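 Intrinsic clearance in rat, dog, monkey and human hepatocytes; units µL/min/M cells.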

[9] = Lipophilicity, log D of the compound at pH 7.4; type: physicochemical; details: buffer
[10] = Intrinsic clearance in human hepatocytes assessed per million cells; type: ADME, cell-based, Hepatocyte; details: read-out: CLH; summary of the method: as §2
[11] = target: Phosphatidylinositol-4,5-bisphosphate 3-kinase, catalytic subunit gamma (Rattus norvegicus, UniProt D3ZFJ0); assay: Inhibition of PI3Kgamma in rat spleenocytes assessed as inhibition of MCP1-induced Akt phosphorylation at […] residue preincubated for 1 hr followed by MCP1 stimulation for 3 mins by FACS analysis; type: cell-based; summary of the method: as §1
[12] = tested on: Mus musculus; assay: Anti-inflammatory activity in MOG (35 to 55 residues)-induced EAE C57BL/6 mouse model assessed as inhibition of development of clinical symptoms at 3 to 30 mg/kg, po bid […]; type: functional, organism-based
Summary of the method: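 C57BL6 mice immunized with myelin oligodendrocyte glycoprotein in complete Freund's adjuvant containing Mycobacterium tuberculosis. Oral dosing BID at 3, 10 and 30 mg/Kg began at a clinical score of 0.5-1. Vehicle and positive-control groups were run alongside. Read-out: clinical EAE score plotted against time after onset.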

[13] = tested on: MDR1; assay: Efflux ratio of permeability from basolateral to apical over apical to basolateral side in MDCK cells harboring MDR1; type: ADME, cell-based, Canis lupus familiaris; details: dog
Summary of the method: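 MDR1-MDCK monolayers; bidirectional transport. A-B permeability in x10-6 cm/s; efflux taken as the B-A/A-B ratio.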

[14] = tested on: Mus musculus; assay: Anti-inflammatory activity in MOG (35 to 55 residues)-induced EAE C57BL/6 mouse model assessed as inhibition of development of clinical symptoms at 1 mg/kg, po qd measured on day 8 post MOG (35 to 55 residues) immunization; type: functional, organism-based

T1 sequence (P48736 whole entry, canonical isoform): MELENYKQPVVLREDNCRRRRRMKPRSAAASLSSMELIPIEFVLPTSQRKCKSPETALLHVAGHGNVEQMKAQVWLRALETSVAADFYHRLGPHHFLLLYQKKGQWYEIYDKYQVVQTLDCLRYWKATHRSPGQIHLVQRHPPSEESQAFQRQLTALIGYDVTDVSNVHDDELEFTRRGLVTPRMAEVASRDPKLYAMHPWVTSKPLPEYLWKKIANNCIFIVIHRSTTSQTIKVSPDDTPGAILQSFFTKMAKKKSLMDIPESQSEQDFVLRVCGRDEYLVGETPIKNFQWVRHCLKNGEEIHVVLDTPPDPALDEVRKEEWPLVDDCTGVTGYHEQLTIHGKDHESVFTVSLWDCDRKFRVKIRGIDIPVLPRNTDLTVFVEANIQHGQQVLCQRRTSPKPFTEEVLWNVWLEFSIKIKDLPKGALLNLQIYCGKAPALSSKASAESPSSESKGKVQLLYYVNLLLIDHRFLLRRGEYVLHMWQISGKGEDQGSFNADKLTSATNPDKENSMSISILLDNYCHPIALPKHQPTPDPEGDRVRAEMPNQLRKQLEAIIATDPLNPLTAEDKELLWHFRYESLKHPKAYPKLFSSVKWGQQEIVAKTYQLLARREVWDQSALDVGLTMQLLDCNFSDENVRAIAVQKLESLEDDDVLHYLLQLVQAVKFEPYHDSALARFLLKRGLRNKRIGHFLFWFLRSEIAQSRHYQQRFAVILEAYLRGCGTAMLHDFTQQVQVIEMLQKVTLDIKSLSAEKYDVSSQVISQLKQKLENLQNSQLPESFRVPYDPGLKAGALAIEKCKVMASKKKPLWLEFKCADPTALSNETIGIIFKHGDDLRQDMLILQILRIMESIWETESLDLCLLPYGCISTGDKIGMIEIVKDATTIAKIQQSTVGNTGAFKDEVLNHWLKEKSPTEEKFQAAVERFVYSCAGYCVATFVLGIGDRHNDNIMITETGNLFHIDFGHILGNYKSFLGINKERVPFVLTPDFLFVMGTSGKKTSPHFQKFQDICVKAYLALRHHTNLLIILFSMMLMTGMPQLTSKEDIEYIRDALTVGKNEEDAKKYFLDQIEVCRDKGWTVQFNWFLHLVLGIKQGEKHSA
Chain of Phosphatidylinositol-4,5-bisphosphate 3-kinase, catalytic subunit gamma (D3ZFJ0 whole entry, the tested form may be a part): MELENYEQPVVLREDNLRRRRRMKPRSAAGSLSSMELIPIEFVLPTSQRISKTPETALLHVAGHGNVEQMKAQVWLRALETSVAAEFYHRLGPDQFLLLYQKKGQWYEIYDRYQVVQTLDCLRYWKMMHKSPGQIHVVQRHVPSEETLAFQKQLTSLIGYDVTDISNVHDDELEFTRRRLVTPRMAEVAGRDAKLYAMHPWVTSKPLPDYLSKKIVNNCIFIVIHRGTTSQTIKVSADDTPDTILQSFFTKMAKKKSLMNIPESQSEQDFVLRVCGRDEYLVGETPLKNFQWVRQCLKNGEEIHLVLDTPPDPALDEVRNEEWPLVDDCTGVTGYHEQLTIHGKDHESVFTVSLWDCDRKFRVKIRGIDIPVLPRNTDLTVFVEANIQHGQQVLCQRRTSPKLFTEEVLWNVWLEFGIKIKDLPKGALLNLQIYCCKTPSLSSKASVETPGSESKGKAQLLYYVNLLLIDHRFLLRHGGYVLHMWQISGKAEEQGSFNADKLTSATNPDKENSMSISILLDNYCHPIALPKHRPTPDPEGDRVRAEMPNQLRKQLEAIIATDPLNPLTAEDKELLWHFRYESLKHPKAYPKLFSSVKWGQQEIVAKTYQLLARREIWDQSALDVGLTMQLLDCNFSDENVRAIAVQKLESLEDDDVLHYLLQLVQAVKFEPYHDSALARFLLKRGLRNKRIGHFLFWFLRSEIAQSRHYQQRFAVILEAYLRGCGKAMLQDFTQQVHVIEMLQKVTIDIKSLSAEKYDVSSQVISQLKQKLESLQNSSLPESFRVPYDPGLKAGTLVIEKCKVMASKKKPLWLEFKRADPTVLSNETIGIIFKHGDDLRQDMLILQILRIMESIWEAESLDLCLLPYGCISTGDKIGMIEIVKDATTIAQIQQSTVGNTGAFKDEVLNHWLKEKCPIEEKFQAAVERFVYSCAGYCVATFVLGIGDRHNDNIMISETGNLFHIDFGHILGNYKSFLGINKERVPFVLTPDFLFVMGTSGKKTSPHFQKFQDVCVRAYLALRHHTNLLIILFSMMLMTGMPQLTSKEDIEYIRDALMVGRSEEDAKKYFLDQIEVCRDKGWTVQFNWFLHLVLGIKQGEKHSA

Ki [1] [µM]	Ratio Ki [2]	Ratio Ki [3]	Ratio Ki [4]	Structure (SMILES)	other results
0.02	10	11	4	COc1cc(-c2ccc3c(n2)CN(c2cnn(CCC#N)c2)C3=O)cnc1OC	
0.011	12	33	10	COc1cc(-c2ccc3c(n2)C(C)(C)N(c2cnn(CC(F)(F)F)c2)C3=O)cnc1OC	IC50 [5]: 0.34 µM; half-life [6]: 6.6 h; clearance [7]: 6.3 mL/min/kg
0.16	> 25	> 25	7	COc1ccc(-c2ccc3c(c2)CN(c2cccc(CC#N)c2)C3=O)cc1OC	hepatocyte CLint [8]: 111 µL/min/1e6 cells; clearance [7]: 116 mL/min/kg; logD [9]: 4.1; hepatocyte CLint [10]: 26 µL/min/1e6 cells
0.006	27	51	17	COc1cc(-c2ccc3c(c2)CN(c2cnn(CC#N)c2)C3=O)cnc1OC	clearance [7]: 56 mL/min/kg
0.035	11	40	16	COc1cc(-c2ccc3c(c2)CN(c2cccc(CC#N)c2)C3=O)cnc1OC	hepatocyte CLint [8]: 88 µL/min/1e6 cells; clearance [7]: 160 mL/min/kg; hepatocyte CLint [10]: 30 µL/min/1e6 cells
0.028	25	15	10	COc1cc(-c2ccc3c(n2)CN(c2cnn(C(C)(C)C#N)c2)C3=O)cnc1OC	
0.003 to 0.004				COc1cc(-c2ccc3c(n2)CN(c2cnn(CC#N)c2)C3=O)cnc1OC	

The remaining lines, values behind:

Structure (SMILES)	Ki [1] [µM]	Ratio Ki [2]	Ratio Ki [3]	Ratio Ki [4]	other results
C#CCn1cc(N2Cc3nc(-c4cnc(OC)c(OC)c4)ccc3C2=O)cn1	0.009	25	11	12	
COc1cc(-c2ccc3c(n2)[C@@H](C)N(c2cnn(CC(F)(F)F)c2)C3=O)cnc1OC					IC50 [11]: 0.21 µM; Activity [12]: Active
COc1cc(-c2ccc3c(n2)CN(c2cnn(CC(F)F)c2)C3=O)cnc1OC	0.009	12	22	5	
CCn1cc(N2Cc3nc(-c4cnc(OC)c(OC)c4)ccc3C2=O)cn1	0.008	39	25	14	
COc1cc(-c2ccc3c(n2)CN(c2cnn(C)c2)C3=O)cnc1OC	0.06	9	5	3	efflux ratio [13]: 2.5
COc1cc(-c2ccc3c(n2)CN(c2cn[nH]c2)C3=O)cnc1OC	0.011	32	34	42	
CCCCCCCCc1ccc(CCC(N)(CO)CO)cc1					Activity [14]: Active
COc1cc(-c2ccc3c(n2)CN(c2cnn(CC(F)(F)F)c2)C3=O)cnc1OC	0.004				IC50 [5]: 0.28 µM
